In brackets after ≈: the same amount, converted by molar mass. Activity calls are given as the source filed them.

What is called IC50 is the concentration needed to halve the response being measured. What is called MIC is the least concentration at which growth counts as inhibited.

Assay [1] has as its system Staphylococcus aureus. The assay can be described thus: Antibacterial activity against Staphylococcus aureus CMCC B26003 at 10 ug/disk after 24 hrs by paper disk method. In kind it is functional. The conditions noted are these: CMCC B26003, 24 h, read-out: IZ. Summed up: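 Paper-disk diffusion against S. aureus at 10 µg/disk on MH agar, inoculum 10^6 cfu/mL from MHB broth, 6 mm disks, 37 °C for 24 h. Inhibition zone diameter recorded in mm, n = 3.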

The test system of assay [2] is Candida albicans. The assay can be described thus: Antifungal activity against Candida albicans ATCC 10231 at 25 ug/disk after 48 hrs by paper disk method. In kind it is functional. The conditions noted are these: ATCC 10231, 48 h, read-out: IZ. Summed up: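 C. albicans ATCC 10231 grown in SDB broth culture, adjusted to a final 10^5 cfu/mL, and spread on SD agar. Sample loaded onto 6 mm paper disks placed on the agar surface. Plates incubated at 25 °C for 48 h. Read-out is the diameter of the inhibition zone in mm.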

For assay [3], the system named is HCT-8. Kind of assay: Cytotoxicity against human HCT8 cells by MTT assay. In kind it is functional, cell-based. Summed up: (§1)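 MTT viability read-out in human cancer lines: A2780 ovarian, BEL-7404 liver, A-549, BGC-823 and HCT-8. IC50 derived from the concentration–response data.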
In general terms: Tetrazolium dyes change colour on reduction, which living cells bring about.

Assay [4] has as its system BGC-823. The assay can be described thus: Cytotoxicity against human BGC823 cells by MTT assay. Format: functional, cell-based. Summed up:
as §1

Assay [5] in a line: Cytotoxicity against human Bel7404 cells by MTT assay. In kind it is functional, cell-based, BEL-7404. Summed up:
as §1

In assay [6] the test system is Candida albicans. The assay can be described thus: Antifungal activity against Candida albicans ATCC 10231 at 50 ug/disk after 48 hrs by paper disk method. In kind it is functional, organism-based. Summed up:
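C. albicans grown in SDB broth, final 10^5 cfu/mL. Compound applied to 6 mm paper disks at 50 µg/disk on SD agar and incubated at 25 °C for 48 h. Zone of inhibition measured in mm.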

Assay [7] concerns Staphylococcus aureus. The assay can be described thus: Antibacterial activity against Staphylococcus aureus CMCC B26003 at 5 ug/disk after 24 hrs by paper disk method. Format: functional. Summed up:
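S. aureus grown in MHB broth, final 10^6 cfu/mL. Compound loaded onto 6 mm paper disks at 5 µg/disk and placed on MH agar, 37 °C for 24 h. Inhibition zone diameter measured in mm, n = 3.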

In assay [8] the test system is Staphylococcus aureus. Kind of assay: Antibacterial activity against Staphylococcus aureus CMCC B26003 after 24 hrs by agar dilution method. In kind it is functional. Summed up:
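S. aureus prepared from broth culture in MHB, final inoculum 10^6 cfu/mL. Agar dilution following NCCLS 2002 criteria, with 11 concentrations from 800 down to 0.78 µM (twofold steps).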
(In general: Agar dilution tests growth on a series of plates holding different concentrations.)

Assay [9] has as its system A2780. Kind of assay: Cytotoxicity against human A2780 cells by MTT assay. Format: functional, cell-based. Summed up: as §1
Assay [10] deals with A549. The assay can be described thus: Cytotoxicity against human A549 cells by MTT assay. Format: functional, cell-based. Summed up: as §1
[11] abbreviates: Homo sapiens, HCT-8, read-out: IC50.
[12] abbreviates: Homo sapiens, BGC-823, read-out: IC50.
The mark [13] stands for this setting: Homo sapiens, BEL-7404, read-out: IC50.

Consider `CC1(C)S[C@@H]2[C@H](NC(=O)[C@H](N)c3ccccc3)C(=O)N2[C@H]1C(=O)O` [AMPICILLIN SODIUM], for which the zone of inhibition at 10 µg/disc in [1] turned out to be 38.2 mm.

As for `OC(Cn1cncn1)(Cn1cncn1)c1ccc(F)cc1F` [FLUCONAZOLE], the zone of inhibition at 25 µg/disc in [2] was determined as 31.3 mm.

On to `CC(=O)O[C@H]1C(=O)[C@@]2(C)[C@H]([C@H](OC(=O)c3ccccc3)[C@]3(O)C[C@H](OC(=O)[C@H](O)[C@@H](NC(=O)c4ccccc4)c4ccccc4)C(C)=C1C3(C)C)[C@]1(OC(C)=O)CO[C@@H]1C[C@@H]2O` [PACLITAXEL], for which the IC50 turned out to be 3.6 nM in assay [3] (setting [11]), 3.3 nM in [4] (setting [12]) and 12.3 nM in assay [5] (setting [13]).

On to `O=C1C=CC(=O)C12C=CC1(Oc3cccc4cccc(c34)O1)C2O` (centres undefined) [SPIROPREUSSIONE A], for which the IC50 is > 10000 nM in assay [3] (setting [11]); 2400 nM in [9] (Homo sapiens, A2780, read-out: IC50); > 10000 nM in assay [4] (setting [12]); 3000 nM in assay [5] (setting [13]); > 10000 nM in assay [10] (Homo sapiens, A549, read-out: IC50). Besides, the result in assay [6] was inactive. Moreover, the zone of inhibition at 5 µg/disc in assay [7] (CMCC B26003, 24 h, read-out: IZ) is 16.4 mm. It took 25 µM (≈ 8.01 µg/mL) to inhibit growth in [8] (CMCC B26003, 24 h) (MIC).

Turning to `O=C1C=Cc2cc3c(c4ccc(O)c1c24)C1(Oc2cccc4cccc(c24)O1)C1C(=O)C=CC31O` (centres undefined) [SPIROPREUSSIONE B], the IC50 result in [3] (hct-8), in assay [9] (a2780), in assay [4] (bgc-823), in [5] (bel-7404) and in assay [10] (a549) was “Not Active” each time. Also, the outcome in assay [6] was inactive. In addition, the “inhibition zone (IZ)” value in assay [7] was “inactive”. Moreover, in assay [8], the MIC entry was “inactive”.

On to `Oc1ccc2c(c1)C1(Oc3cccc4cccc(c34)O1)[C@@H]1O[C@@H]1[C@@H]2O` [SPIROPREUSSOMERIN A], for which the IC50 result in [3] (hct-8), in [9] (a2780), in assay [4] (bgc-823), in assay [5] (bel-7404) and in assay [10] (a549) was “Not Active” each time. Moreover, the result in [6] was inactive. Also, the “inhibition zone (IZ)” value in assay [7] is “inactive”. The MIC entry in assay [8] was “inactive”.
